Compounds with a hit are over-represented: about 5.6% of the library has one in this group of screens.
NR3A LBD binder – modulates the human NR3A ligand-binding domain; NR3A LBD differential scanning fluorimetry, Tm shift; 0% = protein alone, 100% = glycine-bound protein; Tm shift relative to glycine control, % at 25 µM; hit rate 2.5% among 340,000; AID 1259313;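 active means melting temperature shift of at least 10% of the positive control shift, at one fixed dose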
CHOP inh – blocks CHOP induction under ER stress; AID 2732; hit rate 3.8% among 220,000; inhibition, % at 10 µM; CHO-K1 CHOP-promoter luciferase, tunicamycin-induced, 15-18 h;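 active means compounds that reduced the stress-induced luciferase reporter signal by more than about 70% of percent inhibition, limit read from the data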;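 further: 0% = tunicamycin plus vehicle and 100% = wells without tunicamycin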
MPTP inh – inhibitors of mitochondrial permeability transition pore; hit rate 1.4% among 360,000; AID 602449; isolated mouse mitochondria, Ca2+ swelling absorbance, 30 min; inhibition, % at 10 µM;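 active means inhibition of 50% or more, scaled per plate between neutral and stimulator controls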;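 further: 0% = DMSO wells given calcium and 100% = 1 mM EGTA wells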
XBP1 UPR activ – adaptive UPR (XBP1) activation. activation, % at 20 µM. AID 463104. hit rate 0.33% among 330,000. CHO-XBP1 luciferase reporter, IRE1-XBP1 UPR activation, luminescence; percent of tunicamycin response, DMSO as zero;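 active means versus positive control, 20 µM dose yields 30% or more activation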;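 further: 100% = tunicamycin at 10 µg/mL and 0% = DMSO only wells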
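Material: CHO cell line with stable XBP1 luciferase reporter; schedule: 16-18 h cell attachment at 37 °C, then 6 h compound exposure; signal: glow luminescence from Steady-Glo reagent; medium: serum-containing F12 medium, 10% FBS; benchmarks: tunicamycin 10 µg/mL and vehicle-only wells; read-out: percent activation relative to tunicamycin reference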
aDG glyco up – increases alpha dystroglycan glycosylation; Pro5-aDG cells, alpha-DG glycosylation AlphaScreen (IIH6); 0% Pro5, 100% B10-LARGE cell signal; activation, % at 10 µM; hit rate 0.22% among 360,000; AID 624168;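 active means activation of at least 8% versus controls, or a plate z-score of at least 8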;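 further: Pro5 are CHO cells carrying HIG-tagged alpha-DG that lacks glycosylation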
UPR CHOP act – activators of apoptotic arm of unfolded protein response (CHOP); CHO-CHOP luciferase reporter, UPR activation, luminescence; percent of tunicamycin response over DMSO baseline; activation, % at 10 µM; hit rate 0.34% among 330,000; AID 449763;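 active means at 10 µM dose, activation of 40% or more, normalized to positive control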;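 further: 100% = tunicamycin at 10 µg/mL and 0% = DMSO alone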
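Test system: CHO CHOP reporter cells. Input: 500 CHO-CHOP cells per well. Medium: F12 with 10% FBS. Technique: luciferase luminescence. Measure: percent activation relative to tunicamycin control. Dosing: 10 µM compound, 0.5% DMSO. Timing: 16-18 h cell attachment, then 6 h compound exposure, 37 °C.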
aDG glyco conf – confirmation of alpha dystroglycan glycosylation activators; activation, % at 10 µM (by protocol); hit rate 17% among 600; shares compounds with aDG glyco up; Pro5-aDG cells, alpha-DG glycosylation, IIH6 AlphaLISA; scaled to LARGE-overexpressing B10 cells as 100%;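 active means activation of at least 7% in one or more replicates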;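 further: cells exposed to compound for two days before detection; 0% = DMSO-treated Pro5 cells and 100% = DMSO-treated B10-LARGE cells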
* = called active by the depositor; · = no result shown.

SMILES | NR3A LBD binder | CHOP inh | MPTP inh | XBP1 UPR activ | aDG glyco up | UPR CHOP act | aDG glyco conf
Cc1c(O)cc2c(c1O)C(=O)CC(c1ccc(O)cc1)O2 (stereo unspecified) | -7 | 3 | 2 | 2 | 4.7* | 0 | -1
COc1ccc(CN(CCC(c2ccc(F)cc2)C2CCOC(C)(C)C2)C(=O)c2ccco2)cc1 (stereo unspecified) | -2 | 14 | 4 | 7 | -1 | 6 | ·
Cn1c(Br)nc2c1c(=O)n(Cc1ccccc1)c(=O)n2C | 2 | · | -3 | -4 | 2.4* | 1 | 1
Nc1nc(-c2cccnc2)nn1S(=O)(=O)c1ccccc1 | -2 | -24 | 0 | 1 | 7.2* | 2 | 0
O=C(CC1SC(=Nc2ccccc2)N(CCc2ccccn2)C1=O)Nc1ccc(F)cc1 (stereo unspecified) | -15 | 38 | 1 | -2 | 11* | 2 | 0
O=C(NCc1cccnc1)NC1(c2ccccc2)CC1 | -2 | -13 | -1 | -1 | 10* | -2 | 0
CNS(=O)(=O)c1ccc2c(c1)oc(=O)c1cc(S(=O)(=O)NC)ccc12 | -29 | 10 | -1 | -3 | 1 | -1 | ·
C=CCN1C(=O)/C(=C\c2ccc(Oc3nc(N4CCOCC4)nc(N4CCOCC4)n3)c(OC)c2)SC1=S | 0 | -8 | 0 | -1 | 1 | 0 | ·
COC(=O)c1ccc(-n2c(C)cc(-c3csc(NC(=O)c4ccc(S(=O)(=O)N(C)C)cc4)n3)c2C)cc1 | -6 | 17 | 0 | 1 | 11* | -2 | 0
CCOC(=O)c1ccc(NC(=S)N2CCN(C)CC2)cc1 | -4 | · | 0 | -4 | 6.9* | 1 | -1
Cc1ccc(NC(=O)c2ccc([N+](=O)[O-])s2)cc1S(=O)(=O)N1CCOCC1 | -7 | · | 7 | 1 | 9.0* | 4 | 6.1*
Cn1ncc(Oc2ccc([N+](=O)[O-])cc2)c(Cl)c1=O | 2 | 5 | 1 | -3 | 0 | -2 | ·
CC(=O)N1CCN(c2ccccc2NC(=O)COc2cc(C)ccc2C(C)C)CC1 | -1 | 22 | -1 | -2 | -1 | 1 | ·
O=C1SCCN1N=Cc1ccc([N+](=O)[O-])o1 | -12 | · | -2 | · | 7.2* | · | 3.5*
O=C(/C=C/c1ccc(Cl)c(Cl)c1)Nc1cccnc1 | 8 | · | 21 | 2 | 3.1* | 4 | -1
CN1CCN(S(=O)(=O)c2ccc(N(C)Cc3ccc(C(F)(F)F)cc3)c([N+](=O)[O-])c2)CC1 | -5 | · | 1 | -1 | 5.8* | 0 | 1
COc1cccc(NC(=O)CN(C)C(=O)/C=C/c2cn(-c3ccccc3)nc2-c2ccc(OC)c(OC)c2)c1 | -1 | · | 0 | · | 0 | · | ·
COc1cc(NC(=S)N2CCN(S(=O)(=O)c3ccc(F)cc3)CC2)cc(OC)c1 | 2 | · | 0 | -8 | 14* | 3 | 1
O=C(c1cc(COc2ccc3ncccc3c2)on1)N1CCC[C@H]1CO | 1 | · | 20 | -9 | 5.5* | 3 | 0
Nc1nc(-c2ccccn2)nc(N)c1Cc1ccccc1F | 0 | -43 | -3 | 17 | 2 | 9 | ·
CS(=O)(=O)c1ccc(Nc2nc(C(N)Cc3ccc(Cl)cc3)cs2)cc1 (stereo unspecified) | · | · | 25 | · | 24* | · | 11*
CCCN(CCC)C(=O)C1CCCN(S(=O)(=O)c2ccc3c(c2)oc(=O)n3C)C1 (stereo unspecified) | 1 | · | -2 | -3 | 8.0* | 0 | 0
O=C(O)C1CCC(NSc2ccccc2[N+](=O)[O-])CC1 (stereo unspecified) | 2 | 12 | 0 | -5 | 0 | -1 | ·
O=C(CSc1nnc(NC(=O)c2ccco2)s1)Nc1ccccc1Br | 0 | · | -2 | 4 | 2.2* | 2 | 0
CCOc1ccccc1N1CC(C(=O)Nc2cc(Cl)ccc2-n2cncn2)CC1=O (stereo unspecified) | 0 | · | -1 | -4 | 0 | 1 | ·
SMILES | NR3A LBD binder | CHOP inh | MPTP inh | XBP1 UPR activ | aDG glyco up | UPR CHOP act | aDG glyco conf
O=C(Nc1ccccc1)SC1CCCCC1 | 4 | · | 0 | · | 0 | · | ·
CC1(NC(=O)Nc2cc([N+](=O)[O-])ccc2O)CCS(=O)(=O)C1 (stereo unspecified) | -1 | · | -1 | 0 | 6.9* | 0 | 0
Cc1cc(C)nc(Nc2n[nH]c(C)n2)n1 | -4 | 2 | 2 | 0 | 0 | 0 | ·
C=CCCC(=O)N1C[C@H]2CON(C)[C@H]2C[C@H]1c1cccc(Oc2ccccc2)c1 | · | · | -1 | · | 0 | · | ·
Cc1cc(=O)oc2c3c(cc(OCC(=O)NC(Cc4ccc(Cl)cc4)C(=O)O)c12)OC(C)(C)CC3 (stereo unspecified) | -2 | · | 4 | 0 | 0 | 0 | ·
COc1ccccc1-c1c(C(F)(F)F)oc2cc(OC(=O)c3ccc([N+](=O)[O-])cc3)ccc2c1=O | 1 | 40 | 48 | 0 | 0 | -2 | ·
CN(CCOc1ccc(Cl)cc1)C(=O)c1cccc(S(=O)(=O)N2CCN(c3ccccc3)CC2)c1 | -3 | · | 21 | · | 2 | · | ·
COc1ccc(C(=O)CCC(=O)Nc2cccc(Cl)c2)cc1 | 0 | 14 | 0 | -3 | 0 | 2 | ·
CCC1CCCCN1CCCNC(=O)c1cn(CC)c2ccc(S(=O)(=O)N3CCc4ccccc4C3)cc2c1=O (stereo unspecified) | -4 | -6 | 0 | 4 | 9.1* | 0 | 0
COc1ccc(Cc2c(C3CCCCC3)nc3ccc(Br)cn23)c(C)c1 | · | · | -1 | · | 0 | · | ·
CCN1CCN(CCCNC(=O)c2ccc3c(=O)n(CCc4ccccc4)c(=O)[nH]c3c2)CC1 | 0 | · | -1 | 1 | 0 | 3 | ·
COc1cccc(C(=O)Nc2nnc(-c3ccc(Cl)cc3)o2)c1 | -8 | -19 | -23 | 0 | 0 | 2 | ·
Cc1nc(N)c(C#N)c(-c2ccccc2)c1C | 0 | 22 | 0 | 0 | 2 | -3 | ·
COc1ccc2sc(/C=C/c3ccccc3O)[n+](C)c2c1 | 0 | -13 | 6 | · | 11* | · | 1
Cc1cc(-c2csc(NC(=O)c3cccc(S(=O)(=O)N(C)C)c3)n2)c(C)n1-c1ccccc1 | -3 | 47 | 1 | -3 | 11* | 2 | 1
CCCn1c(=O)c(C(=O)N/N=C/c2ccccc2F)c(O)c2ccccc21 | 1 | 68 | 0 | 2 | -1 | 1 | ·
Cc1ccc(Cn2cc(CCC(=O)O)c3ccccc32)cc1 | 3 | · | 1 | -1 | 0 | 1 | ·
C/C(=N\NC(=O)C1CC1)c1ccc(NC(=O)c2ccc(Br)o2)cc1 | · | -11 | · | 7 | · | 4 | ·
Cc1ccc(C(=O)NCc2ccccn2)cc1NC1=NC2CS(=O)(=O)CC2S1 (stereo unspecified) | -2 | · | -1 | -3 | 0 | 1 | ·
O=C(CSCc1cccc(Br)c1)NC1CC1 | 0 | 9 | -1 | 1 | 5.3* | -1 | 0

Source: PubChem BioAssay (several laboratories)
